Test results from ChEMBL document CHEMBL4699461, “Enhanced Production and Anticancer Properties of Photoactivated Perylenequinones” (J Nat Prod, 2020).

Experiments:
SK-MEL-28 [1] = experiment: Cytotoxicity against human SK-MEL-28 cells assessed as reduction in cell viability preincubated for 16 hrs in dark condition subsequently incubated for 48 hrs by alamar blue assay; assay type: cell-based
Method in brief: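 SK-MEL-28 human melanoma cells, ~550,000–600,000 cells/mL, settled 3 h at 37 °C, 5% CO₂. Compounds were serially diluted in DPBS and tested over 1 nM to 300 μM. Plates were kept dark in the incubator for 16 h, then 48 h more. alamarBlue was then added for 15–16 h, and viability was read by fluorescence (ex 530, em 620 nm) to give EC₅₀.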

SK-MEL-28 [2] = experiment: Phototoxicity against human SK-MEL-28 cells assessed as reduction in cell viability preincubated for 16 hrs followed by irradiated with 100 J/cm2 625 nanometer red light for 60 mins and measured after 48 hrs by alamar blue assay; assay type: functional, cell-based; conditions: SK-MEL-28, light or radiation study
Method in brief: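 Cells (SK-MEL-28, ~550,000–600,000 cells/mL) were dosed with compound at 1 nM–300 μM in DPBS dilutions, with a 16 h drug-to-light interval at 37 °C. They were irradiated with a 625 nm LED array at 27.8 mW/cm² to 100 J/cm². After 48 h of incubation, alamarBlue was added for 15–16 h and fluorescence was read (ex 530, em 620 nm) to give EC₅₀.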

SK-MEL-28 [3] = experiment: Phototherapeutic index, ratio of EC50 for cytotoxicity against human SK-MEL-28 cells in dark condition to EC50 for phototoxicity against human SK-MEL-28 cells preincubated for 16 hrs followed by irradiated with 100 J/cm2 625 nanometer red light for 60 mins
Method in brief: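 PI for red light, calculated as dark EC₅₀ divided by red-light EC₅₀ in SK-MEL-28 cells. Viability was read 48 h later by alamarBlue fluorescence.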

SK-MEL-28 [4] = experiment: Phototoxicity against human SK-MEL-28 cells assessed as reduction in cell viability preincubated for 16 hrs followed by irradiated with 100 J/cm2 400 to 700 nanometer visible light for 48 mins and measured after 48 hrs by alamar blue assay; conditions: SK-MEL-28, light or radiation study
SK-MEL-28 [5] = experiment: Phototherapeutic index, ratio of EC50 for cytotoxicity against human SK-MEL-28 cells in dark condition to EC50 for phototoxicity against human SK-MEL-28 cells preincubated for 16 hrs followed by irradiated with 100 J/cm2 400 to 700 nanometer visible light for 48 mins

COc1c(O)c2c(=O)cc(OC)c3c4c(OC)cc(O)c5c(=O)c(OC)c6c(c(c1[C@H](C(C)=O)[C@](C)(O)C6)c23)c54
EC50 (SK-MEL-28 [1]): 130000 nM | EC50 (SK-MEL-28 [2]): 59.2 nM | Ratio EC50 (SK-MEL-28 [3]): 2196 | EC50 (SK-MEL-28 [4]): 53.5 nM | Ratio EC50 (SK-MEL-28 [5]): 2430

COc1c(O)c2c(=O)cc(OC)c3c4c(OC)cc(=O)c5c(O)c(OC)c6c(c(c1C[C@@](C)(O)[C@@H]6C(C)=O)c23)c54
EC50 (SK-MEL-28 [1]): 39300 nM | EC50 (SK-MEL-28 [2]): 15.3 nM | Ratio EC50 (SK-MEL-28 [3]): 2569 | EC50 (SK-MEL-28 [4]): 10.3 nM | Ratio EC50 (SK-MEL-28 [5]): 3816

COC1=C(C(C)=O)C2=C(C)Cc3c(OC)c(=O)c(O)c4cc(OC)c5c(OC)cc(O)c6c(c2c3c4c56)C1=O
EC50 (SK-MEL-28 [1]): 43700 nM | EC50 (SK-MEL-28 [2]): 15.7 nM | Ratio EC50 (SK-MEL-28 [3]): 2783 | EC50 (SK-MEL-28 [4]): 14.7 nM | Ratio EC50 (SK-MEL-28 [5]): 2973

COC1=C2c3c4c5c(c(O)cc(OC)c5c5c(OC)cc(O)c(c35)C1=O)C(=O)[C@H](OC)[C@]41C[C@@](C)(O)[C@H]2[C@]1(C)O
EC50 (SK-MEL-28 [1]): 132000 nM | EC50 (SK-MEL-28 [2]): 603 nM | Ratio EC50 (SK-MEL-28 [3]): 219 | EC50 (SK-MEL-28 [4]): 172 nM | Ratio EC50 (SK-MEL-28 [5]): 767

COC1=C2c3c4c5c(c(O)cc(OC)c5c5c(OC)cc(O)c(c35)C1=O)C(=O)C[C@]41C[C@](C)(O)[C@H]2[C@]1(C)O
EC50 (SK-MEL-28 [1]): 98700 nM | EC50 (SK-MEL-28 [2]): 2550 nM | Ratio EC50 (SK-MEL-28 [3]): 39 | EC50 (SK-MEL-28 [4]): 176 nM | Ratio EC50 (SK-MEL-28 [5]): 561

COC1=C2c3c4c5c(c(O)cc(OC)c5c5c(OC)cc(O)c(c35)C1=O)C(=O)[C@H](OC)[C@]41C[C@](C)(O)[C@H]2[C@]1(C)O
EC50 (SK-MEL-28 [1]): > 300000 nM | EC50 (SK-MEL-28 [2]): 1280 nM | Ratio EC50 (SK-MEL-28 [3]): >234 | EC50 (SK-MEL-28 [4]): 135 nM | Ratio EC50 (SK-MEL-28 [5]): >2222
